Experimental findings from PMC4340684 (Bioorganic & medicinal chemistry, 2015) are described below.

In assay [1] the target is T1, recombinant rat HSL (Rattus norvegicus, UniProt P15304).
T1 sequence (P15304 1-768 isoform P15304-2): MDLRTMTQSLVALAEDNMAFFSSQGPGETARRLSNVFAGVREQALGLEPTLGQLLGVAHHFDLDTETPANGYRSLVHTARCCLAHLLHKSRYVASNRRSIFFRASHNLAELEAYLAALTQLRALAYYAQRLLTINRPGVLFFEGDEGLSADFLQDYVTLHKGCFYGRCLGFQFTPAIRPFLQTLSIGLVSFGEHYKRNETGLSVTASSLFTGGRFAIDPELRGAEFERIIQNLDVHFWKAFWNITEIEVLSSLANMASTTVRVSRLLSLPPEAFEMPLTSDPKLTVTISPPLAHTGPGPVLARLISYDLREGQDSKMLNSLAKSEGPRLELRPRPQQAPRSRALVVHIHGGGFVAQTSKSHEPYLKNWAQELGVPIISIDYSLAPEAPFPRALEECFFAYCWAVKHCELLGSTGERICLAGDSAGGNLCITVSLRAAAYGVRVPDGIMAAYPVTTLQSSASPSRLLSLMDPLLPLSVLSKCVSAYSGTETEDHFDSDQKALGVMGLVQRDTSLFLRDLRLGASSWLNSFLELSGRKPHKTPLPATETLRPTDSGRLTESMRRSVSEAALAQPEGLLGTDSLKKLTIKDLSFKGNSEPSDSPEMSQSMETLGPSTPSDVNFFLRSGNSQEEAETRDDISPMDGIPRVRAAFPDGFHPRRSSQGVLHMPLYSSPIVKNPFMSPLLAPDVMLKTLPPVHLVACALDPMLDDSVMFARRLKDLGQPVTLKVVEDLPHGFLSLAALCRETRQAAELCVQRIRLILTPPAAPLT
Nature of the assay: HSL lipase assay. In kind it is biochemical. As to conditions: for times more potent than the corresponding cis isomer: chain lengths of 12–18 carbon atoms.

Assay [2] addresses T1, recombinant rat HSL. As to the kind of experiment: Determination of rate constants for binding and inactivation of HSL. In kind it is biochemical. As to conditions: fit to Eqn 2; no preincubation, 37 °C. The gist of the method: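 Baculovirus/Sf9-expressed rat HSL, Ni-NTA purified. Inhibitor in PC/PI (3:1) liposomes with 500 μM triolein plus 3H-triolein; pH 7.4 buffer, 0.2% BSA. Enzyme added directly at 37 °C; samples every 3–5 min for 30 min, 3H-oleate extracted, scintillation counted. Activity–time data at several inhibitor concentrations fit to Eqn 1 (kobs, k−2); normalized activity fit to Eqn 2 (KI, k2).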

In the case of `CCCCCCCCCCCCCCCCO[P@]1(=O)CC[C@@H]2COC(=O)C2=C(C)O1` (racemic) [Cyclipostin P Phosphonate 6a, (±)-(3R(S),5aR(S))-3-(hexadecyloxy)-1-methyl-4,5,5a,6-tetrahydrofuro[3,4-e][1,2]oxaphosphepin-8(3H)-one 3-oxide], the “fold less potent than the other bicyclic phosphonate analogs” value at recombinant rat HSL [1] (vs about 400 nM) is listed as “about 10 fold”.
Consider `CCCCCCCCCCCC[C@H]1CC[P@@](=O)(OC)OC(C)=C1C(=O)OC` [10b], for which the “times more potent than the corresponding cis isomer” value at recombinant rat HSL [1] is listed as 2–6 times.
Take `CCCCCCCCCCCCCCCC[C@H]1CC[P@@](=O)(OC)OC(C)=C1C(=O)OC` [11b]: the “times more potent than the corresponding cis isomer” value at recombinant rat HSL [1] was 2–6 times.
Regarding `CCCCCCCCCCCCCCCCCC[C@H]1CC[P@@](=O)(OC)OC(C)=C1C(=O)OC` [12b], the “times more potent than the corresponding cis isomer” value on recombinant rat HSL [1] was 2–6 times.
`CCCCCCCCCCCCCCCCO[P@]1(=O)OC[C@@H]2COC(=O)C2=C(C)O1` [Cyclipostin P 4a]: the “k2 (forward rate constant for inactivation)” value at recombinant rat HSL [2] worked out at 0.2 min⁻¹.
As for `CCCCCCCCCCCCCCCCO[P@]1(=O)OC[C@H]2COC(=O)C2=C(C)O1` [Cyclipostin P 4b], the “fold weaker IC50 of the less potent diastereomer vs the more potent diastereomer” value at recombinant rat HSL [1] came out at 16 fold.
